# Source: article PMC3790647 (Clinical cancer research : an official journal of the …, 2013)
# Marks after values point to notes of the source that are not given here.
# Key:
# [1] = Plasma pharmacokinetics of resminostat in patients; type: in vivo, human; conditions: for half-life / AUC / AUC(0-inf) / Tmax / Cmax: human, plasma
# Outline: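 Oral capsules (100–800 mg) were taken once daily within 30 min after a light meal with 240 ml water, with a 1 h post-dose fast on PK days. Day 1 blood was drawn pre-dose to 24 h (15 min–10 h series plus 24 h); days 5 and 47, pre-dose to 8 h. Samples (2 ml EDTA) were kept on ice, spun 10 min at 2700 × g at 4°C, and plasma stored at −80°C. Analysis used validated HPLC-MS/MS and non-compartmental (extravascular) analysis, with AUC0-∞, Cmax and t½ log-transformed.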
# [2] = tested on: histone H4 acetylation; assay: Histone H4 acetylation in PBMC by Western blotting; type: in vivo, human; conditions: 800 mg dose level
smiles,measurement,setting,value
CN(C)Cc1ccc(S(=O)(=O)n2ccc(/C=C/C(=O)NO)c2)cc1 [resminostat],Change in AUC and Cmax between treatment days 1 and 5,[1]; all studied dose levels,no significant change
same,"Time at which peak plasma concentration Cmax was attained, median value","[1]; day 1, single dosing, all doses",2 h
same,Clearance,"[1]; day 1, single oral administration, 100 mg, N=3, geometric mean (68% range), free-base","80900 (51600, 127000) mL/h"
same,Clearance,"[1]; day 1, single oral administration, 200 mg, N=3, geometric mean (68% range), free-base","53800 (45000, 64300) mL/h"
same,Clearance,"[1]; day 1, single oral administration, 400 mg, N=3, geometric mean (68% range), free-base","52500 (50600, 54400) mL/h"
same,Clearance,"[1]; day 1, single oral administration, 600 mg, N=3, geometric mean (68% range), free-base","41400 (32200, 53300) mL/h"
same,Clearance,"[1]; day 1, single oral administration, 800 mg, N=7, geometric mean (68% range), free-base","37700 (29500, 48200) mL/h"
same,Clearance,"[1]; day 5, multiple oral administration, 100 mg, N=3, geometric mean (68% range), free-base","75100 (51000, 110000) mL/h"
same,Clearance,"[1]; day 5, multiple oral administration, 200 mg, N=3, geometric mean (68% range), free-base","59500 (45500, 77800) mL/h"
same,Clearance,"[1]; day 5, multiple oral administration, 400 mg, N=3, geometric mean (68% range), free-base","49300 (39900, 61000) mL/h"
same,Clearance,"[1]; day 5, multiple oral administration, 600 mg, n = 2, geometric mean (68% range), free-base","31100 (27100, 35600)^b mL/h"
same,Clearance,"[1]; day 5, multiple oral administration, 800 mg, N=6, geometric mean (68% range), free-base","41200 (29900, 56800) mL/h"
same,half-life,"[1]; oral, Terminal plasma elimination half-life, range, day 1, all doses",2.35 to 4.41 h
same,AUC,"[1]; po, 100 mg",1330 ng·h/mL
same,AUC(0-inf),"[1]; po, 100 mg",1240 ng·h/mL
same,Tmax,"[1]; po, 100 mg",2 h
same,Cmax,"[1]; po, 100 mg, day 1, single oral administration, 100 mg, N=3, geometric mean (68% range), free-base",487 ng/mL
same,Cmax,"[1]; po, 100 mg, day 5, multiple oral administration, 100 mg, N=3, geometric mean (68% range), free-base",373 ng/mL
same,half-life,"[1]; po, 100 mg, Half-life, day 1, single oral administration, 100 mg, N=3, geometric mean (68% range), free-base",3.77 h
same,AUC,"[1]; po, 200 mg",3360 ng·h/mL
same,AUC(0-inf),"[1]; po, 200 mg",3720 ng·h/mL
same,Tmax,"[1]; po, 200 mg",2 h
same,Cmax,"[1]; po, 200 mg, day 1, single oral administration, 200 mg, N=3, geometric mean (68% range), free-base",1470 ng/mL
same,Cmax,"[1]; po, 200 mg, day 5, multiple oral administration, 200 mg, N=3, geometric mean (68% range), free-base",1060 ng/mL
same,half-life,"[1]; po, 200 mg, Half-life, day 1, single oral administration, 200 mg, N=3, geometric mean (68% range), free-base",3.12 h
same,AUC,"[1]; po, 400 mg",8110 ng·h/mL
same,AUC(0-inf),"[1]; po, 400 mg",7630 ng·h/mL
same,Tmax,"[1]; po, 400 mg",2.5 h
same,Cmax,"[1]; po, 400 mg, day 1, single oral administration, 400 mg, N=3, geometric mean (68% range), free-base",2160 ng/mL
same,Cmax,"[1]; po, 400 mg, day 5, multiple oral administration, 400 mg, N=3, geometric mean (68% range), free-base",2270 ng/mL
same,half-life,"[1]; po, 400 mg, Half-life, day 1, single oral administration, 400 mg, N=3, geometric mean (68% range), free-base",3.44 h
same,AUC,"[1]; po, 600 mg",19300 ng·h/mL
same,AUC(0-inf),"[1]; po, 600 mg",14500 ng·h/mL
same,Tmax,"[1]; po, 600 mg",2.5 h
same,Cmax,"[1]; po, 600 mg, day 1, single oral administration, 600 mg, N=3, geometric mean (68% range), free-base",4100 ng/mL
same,Cmax,"[1]; po, 600 mg, day 5, multiple oral administration, 600 mg, N=3, geometric mean (68% range), free-base",3000 ng/mL
same,half-life,"[1]; po, 600 mg, Half-life, day 1, single oral administration, 600 mg, N=3, geometric mean (68% range), free-base",2.84 h
same,AUC,"[1]; po, 800 mg",19400 ng·h/mL
same,AUC(0-inf),"[1]; po, 800 mg",21200 ng·h/mL
same,Tmax,"[1]; po, 800 mg",1.75 h
same,Cmax,"[1]; po, 800 mg, day 1, single oral administration, 800 mg, N=7, geometric mean (68% range), free-base",4970 ng/mL
same,Cmax,"[1]; po, 800 mg, day 5, multiple oral administration, 800 mg, N=6, geometric mean (68% range), free-base",4510 ng/mL
same,half-life,"[1]; po, 800 mg, Half-life, day 1, single oral administration, 800 mg, N=7, geometric mean (68% range), free-base",2.81 h
same,Oral bioavailability (judged from plasma exposure),"[1]; patients, oral capsules",good oral bioavailability
same,Median increase of histone H4 acetylation level,[2],10 fold
